Consider nine compounds from ChEMBL document CHEMBL4622949, “A chalcone derivative binds a putative allosteric site of YopH: Inhibition of a virulence factor of Yersinia” (Bioorg Med Chem Lett, 2020).

Molecules are shown by their SMILES.

Usually inhibition stands for the share of the control response that was lost under treatment. The term IC50 denotes the concentration at which inhibition is half-maximal. The Ki is a dissociation constant, usually derived from enzyme kinetics or from competition with a known ligand.

The target in assay [1] is T1, Tyrosine-protein phosphatase non-receptor type 22 (Homo sapiens, UniProt Q9Y2R2).
T1 sequence (Q9Y2R2 whole entry): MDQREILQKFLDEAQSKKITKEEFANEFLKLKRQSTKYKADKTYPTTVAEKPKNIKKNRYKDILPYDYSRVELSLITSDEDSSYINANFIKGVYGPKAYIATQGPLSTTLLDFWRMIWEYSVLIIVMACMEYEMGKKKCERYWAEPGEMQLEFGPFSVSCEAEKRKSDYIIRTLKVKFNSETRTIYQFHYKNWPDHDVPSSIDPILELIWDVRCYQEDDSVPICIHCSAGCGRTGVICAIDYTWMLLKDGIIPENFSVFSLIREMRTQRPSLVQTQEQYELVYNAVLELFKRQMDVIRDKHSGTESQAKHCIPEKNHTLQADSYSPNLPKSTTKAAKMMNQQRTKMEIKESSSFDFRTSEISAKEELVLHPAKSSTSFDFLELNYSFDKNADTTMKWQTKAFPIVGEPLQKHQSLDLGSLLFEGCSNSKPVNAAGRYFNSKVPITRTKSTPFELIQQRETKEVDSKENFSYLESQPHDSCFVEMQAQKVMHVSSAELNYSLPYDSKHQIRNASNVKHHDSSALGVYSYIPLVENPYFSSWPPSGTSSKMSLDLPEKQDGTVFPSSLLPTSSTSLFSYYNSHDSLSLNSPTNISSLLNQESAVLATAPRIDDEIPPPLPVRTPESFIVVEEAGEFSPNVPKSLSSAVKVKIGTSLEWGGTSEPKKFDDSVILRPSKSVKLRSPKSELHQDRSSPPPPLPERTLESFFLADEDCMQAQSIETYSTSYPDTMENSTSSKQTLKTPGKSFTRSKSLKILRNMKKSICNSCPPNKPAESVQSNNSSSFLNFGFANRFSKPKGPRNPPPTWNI
Kind of assay: Inhibition of LYP (unknown origin) at 25 uM using pNPP as substrate relative to control.

Assay [2] addresses T2, Tyrosine-protein phosphatase YopH (Yersinia enterocolitica, UniProt P15273). As to the kind of experiment: Inhibition of recombinant Yersinia enterocolitica YopH assessed as reduction in conversion of pNPP to nitrophenol and inorganic phosphate using pNPP as substrate by microplate reader assay. Put shortly: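 Recombinant YopH phosphatase activity was measured in vitro. Values are the average of individual means ± SD from three independent experiments.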

For assay [3], the target named is T2, Tyrosine-protein phosphatase YopH. As to the kind of experiment: Non-competitive mixed inhibition of Yersinia enterocolitica YopH assessed as inhibition constant for enzyme-substrate complex. Put shortly:
(§1)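 Kinetic parameters were derived from Michaelis–Menten plots of YopH activity with and without inhibitor. Ki and α were obtained from a non-competitive mixed-inhibition analysis. Results are means ± SD of three independent experiments.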

The target is the same in assay [4]. Kind of assay: Non-competitive mixed inhibition of Yersinia enterocolitica YopH assessed as inhibition constant. In a few lines:
as §1

Assay [5] addresses Tyrosine-protein phosphatase YopH (Yersinia enterocolitica) (UniProt P15273). As to the kind of experiment: Irreversible inhibition of Yersinia enterocolitica YopH assessed as enzyme recovery activity by dilution assay relative to control. On the set-up: scale not given: the % may be the effect or the level left. In a few lines: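 Reversibility tested by preincubation and dilution: enzyme preincubated with inhibitor, then diluted, and recovered phosphatase activity expressed as a percentage of control.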

T2 sequence (P15273 whole entry): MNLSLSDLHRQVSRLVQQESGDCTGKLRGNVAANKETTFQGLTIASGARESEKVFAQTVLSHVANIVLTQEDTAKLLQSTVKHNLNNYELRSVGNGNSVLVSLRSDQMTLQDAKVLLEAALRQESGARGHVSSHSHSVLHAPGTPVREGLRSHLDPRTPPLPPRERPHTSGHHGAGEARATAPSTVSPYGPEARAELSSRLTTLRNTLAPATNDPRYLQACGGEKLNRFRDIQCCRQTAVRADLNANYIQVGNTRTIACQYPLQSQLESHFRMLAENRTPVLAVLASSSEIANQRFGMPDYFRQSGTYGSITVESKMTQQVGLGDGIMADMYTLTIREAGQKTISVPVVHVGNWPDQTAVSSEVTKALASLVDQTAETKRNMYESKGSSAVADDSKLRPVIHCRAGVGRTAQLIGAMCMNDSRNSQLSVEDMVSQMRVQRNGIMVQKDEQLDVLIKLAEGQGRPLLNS
Tyrosine-protein phosphatase YopH (Yersinia enterocolitica), sequence (P15273 whole entry): as above

`COc1cc(C(=O)/C=C/c2ccc(C(=O)O)cc2)ccc1O` displayed an inhibition at 25 µM in assay [1] of 9.1%.
On the same count and under the same terms, in the case of `O=C(O)c1ccc(/C=C/C(=O)c2ccccc2O)cc1` it was 11.7%.
On the same count and under the same terms, to `COc1ccc(C(=O)/C=C/c2ccc(C(=O)O)cc2)c(OC)c1` belongs 3.9%; to `Cc1ccc(C(=O)/C=C/c2ccc(C(=O)O)cc2)cc1`, 9.5%.
Turning to `O=C(/C=C/c1ccc(O)c(O)c1)O[C@@H](C(=O)O)[C@@H](OC(=O)/C=C/c1ccc(O)c(O)c1)C(=O)O` [CICHORIC ACID], the IC50 in assay [2] is 379 µM. Further, the Ki turned out to be 12.5 µM in assay [3] and 68.3 µM in assay [4]. The Activity in assay [5] came out at 0.6%.
For the compound `O=C(O)c1ccc(/C=C/C(=O)c2ccccc2)cc1`, the inhibition at 25 µM in assay [1] stood at 4.2%.
Still for that read-out and setting: in the case of `COc1ccc(C(=O)/C=C/c2ccc(C(=O)O)cc2)cc1` it was 8.4%.
Same read-out and setting: to `O=C(O)c1ccc(/C=C/C(=O)n2ccnc2)cc1` belongs 25.7%; to `COc1ccc(C(=O)/C=C/c2ccc(C(=O)O)cc2)cc1OC`, 4.2%.
